Assay results from different studies.
Compare with care: the assays were run in different laboratories.
Sample: plasma

Structure (SMILES) | species | route | dose | notes | half-life
CC(=O)N(C)[C@H]1CCN(C(=O)c2cnc3c(c2)C[C@](C)(c2ccc(F)cc2)N3)C1 | male human | oral | 30 mg | multiple doses, once daily, steady state | 21.8 h
OC[C@H]1O[C@@H](c2cc(Cc3ccc(C4CC4)cc3)c(Cl)c3c2CCO3)[C@H](O)[C@@H](O)[C@@H]1O | human | oral | 0.3 mg | single dose, fasted, healthy volunteers | 12.5 h
CC(C)c1nc(N(C)S(C)(=O)=O)nc(-c2ccc(F)cc2)c1/C=C/[C@@H](O)C[C@@H](O)CC(=O)O | human | oral | 10 mg |  | 21.6 h
Cc1cn([C@H]2C[C@H](N=[N+]=[N-])[C@@H](CO)O2)c(=O)[nH]c1=O | human | oral | 600 mg | single dose, healthy volunteers | 1.95 h
O=C(COc1ccc(Cl)cc1)NC12CC(c3nnc([C@H]4C[C@@H](OC(F)(F)F)C4)o3)(C1)C2 | human | oral | 145 mg | multiple doses, once daily, healthy volunteers | 37.5 h
C[C@@H](Oc1ccc(S(C)(=O)=O)cc1C(=O)N1C[C@@H]2C[C@]2(c2cc(C(F)(F)F)on2)C1)C(F)(F)F | human | oral | 10 mg | single dose, fasted, healthy volunteers | 38.1 h
CC1(C)CC[C@]2(NC(=O)C(C)(F)F)CC[C@]3(C)[C@H](C(=O)C=C4[C@@]5(C)C=C(C#N)C(=O)C(C)(C)[C@@H]5CC[C@]43C)[C@@H]2C1 | human | oral | 150 mg | single dose | 88.3 h
COc1ccc2c(c1)CN(C(=O)CCN1CCC(Cc3ccccc3)CC1)CC[S@@+]2[O-] | male human | intravenous | 0.15 mg/kg | single dose, healthy volunteers | 6.39 h
N#Cc1cccc(-c2ccc3ncc(-c4cc(F)cc(F)c4)c(N4CCC(N)CC4)c3c2)c1O | human | intravenous | 50 µg |  | 30 h
C=CC(=O)NC1CCN(c2ncc3ncnc(Nc4ccc(Oc5ccc6c(c5)ncn6C)c(C)c4)c3n2)CC1 | male human | intravenous | 100 µg | healthy volunteers | 42.7 h
